Experimental data pooled from the literature.
Each line is one published result; the experiments were not run side by side.
Target: Maternal embryonic leucine zipper kinase (MELK, Homo sapiens, UniProt Q14680)

Structure (SMILES) | read-out | technique | concentration | remaining binding
Cc1cnn2ncc(-c3ccnc(N(C)C)n3)c2c1 | binding |  | 1 µM | 100%
CN(c1ccnc(CNc2nc(Nc3ccc4c(c3)CC(=O)N4)ncc2C(F)(F)F)n1)S(C)(=O)=O | cell-free assay | competition with immobilised ligand | 1 µM | 40%
O=C(c1ccc(Nc2ncc(Cl)c(-c3cc4ccccc4s3)n2)cc1)N1CCC(N2CCCC2)CC1 | binding | competition with immobilised ligand | 1 µM | 64%
c1cnn2ncc(-c3ccnc(N4CCC45COC5)n3)c2c1 | binding |  | 1 µM | 52%
O=C(NCCCC1CCCCC1)c1ccc(CNC(=O)c2cnn(-c3ccccc3)c2C(F)(F)F)cc1 | cell-free assay | competition with immobilised ligand | 0.1 µM | 80%
COc1cnc(Nc2cccc(S(N)(=O)=O)c2)nc1N1CCN(c2ccccc2)CC1 | binding | competition with immobilised ligand | 1 µM | 88%
CC(=O)C1=C(C)N(c2cccc(C(F)(F)F)c2)C(=O)N[C@@H]1c1ccc(C#N)nc1 | cell-free assay | competition with immobilised ligand | 1 µM | 88.2%
O=C(NCC1CCOCC1)c1n[nH]cc1NC(=O)c1c(F)cccc1F | binding | competition with immobilised ligand | 1 µM | 69%
O=C(c1ccc(Nc2ncc(Cl)c(-c3ccc(Cl)s3)n2)cc1)N1CCC(N2CCCC2)CC1 | binding | competition with immobilised ligand | 1 µM | 54%
CC1CCCN1c1nccc(-c2cnn3ncccc23)n1 (stereo not shown) | binding |  | 1 µM | 97%
COc1ccc2c(c1)O[C@H](c1ccc(OC)c(OC)c1)C[C@@H]2NC(=O)C1(c2ccc3c(c2)OC(F)(F)O3)CC1 | cell-free assay | competition with immobilised ligand | 1 µM | 78%
COc1ccnn2ncc(-c3ccnc(N(C)C)n3)c12 | binding |  | 1 µM | 100%
CNC(=O)Nc1ccc2c(c1)CC[C@@]21OC(=O)N(CC(=O)N(Cc2ccc(F)cc2)[C@@H](C)C(F)(F)F)C1=O | cell-free assay | competition with immobilised ligand | 1 µM | 91%
C[C@@H]1CCN(c2nccc(-c3cnn4ncccc34)n2)C1 | binding |  | 1 µM | 48%
Cc1c(NC(=O)c2cc(C(N)=O)nc3cc(F)ccc23)c(C(F)(F)F)nn1Cc1ccc(C#N)cc1 | cell-free assay | competition with immobilised ligand | 1 µM | 90%
Nc1ncc2c(n1)-c1c([nH]c3ccc(C#CC4CC4)cc13)CCCC2 | binding | competition with immobilised ligand | 1 µM | 100%
CCCCN(CCCC)C(=O)CN1C[C@H](c2cc(OC)c3c(c2)OCO3)[C@@H](C(=O)O)[C@@H]1CC(C)(C)CCC | cell-free assay | competition with immobilised ligand | 1 µM | 100%
CN(C)c1nccc(-c2cnn3ncccc23)n1 | binding |  | 1 µM | 71%
c1cncc(-c2cccc(Nc3nccc(NC4CCCCC4)n3)c2)c1 | binding | competition with immobilised ligand | 10 µM | 84%
Cc1cnc(Nc2ccc(C(=O)N3CCC(N4CCCC4)CC3)cc2)nc1-c1cc2ccccc2s1 | binding | competition with immobilised ligand | 1 µM | 81%
CN(CCCC(F)(F)F)c1nccc(-c2cnn3ncccc23)n1 | binding |  | 1 µM | 94%
COc1cnc(Nc2cccc(S(N)(=O)=O)c2)nc1N1CCN(c2ccccc2)C(=O)C1 | binding | competition with immobilised ligand | 1 µM | 100%
